Test results: ChEMBL document CHEMBL5058577, “EUbOPEN Chemogenomics Library 2 (Multiplex)” (2022)

Tested on: U2OS
Test: Multiplex assay against U2OS
Format: toxicity, cell-based
Settings: human
Outline: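 Hoechst33342, BioTracker Green Microtubule Cytoskeleton Dye, MitoTracker Red and Annexin V Alexa Fluor 680 were added to live cells at seeding, and imaging on a CQ1 microscope at 37°C and 5% CO2 followed compound addition. Gating by CellPathfinder machine learning separated cells into Hoechst high-intensity objects or normal cells, then normal cells into healthy, pyknosed or fragmented nuclei, then pyknosed cells into mitotic or apoptotic. Per cents of healthy-nucleus cells are reported for the tubulin, mitochondrial-mass and membrane-permeability phenotypes.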

[1] = 12 h, 1 µM, compound concentration 1 uM, replicate 1
[2] = 12 h, 1 µM, compound concentration 1 uM, replicate 2
[3] = 12 h, 10 µM, compound concentration 10 uM, replicate 1
[4] = 12 h, 10 µM, compound concentration 10 uM, replicate 2
[5] = 24 h, 1 µM, compound concentration 1 uM, replicate 1
[6] = 24 h, 1 µM, compound concentration 1 uM, replicate 2
[7] = 24 h, 10 µM, compound concentration 10 uM, replicate 1
[8] = 24 h, 10 µM, compound concentration 10 uM, replicate 2
[9] = 48 h, 1 µM, compound concentration 1 uM, replicate 1
[10] = 48 h, 1 µM, compound concentration 1 uM, replicate 2
[11] = 48 h, 10 µM, compound concentration 10 uM, replicate 1
[12] = 48 h, 10 µM, compound concentration 10 uM, replicate 2

CCCCCC(O)/C=C/[C@H]1C(=O)CC(O)C1C/C=C\CCCC(=O)O (stereo partly specified)
Population Apoptotic (%) [1]: 60%
Population Fragmented Nuclei (%) [1]: 28%
Population Healthy Nuclei (%) [1]: 59%
Population Hoechst High Intensity Objects (%) [1]: 1%
Population Membrane Permeable-Phenotype (%) [1]: 5%
Population Mitochondria Different-Phenotype (%) [1]: 4%
Population Mitotic Cells (%) [1]: 40%
Population Normal (%) [1]: 98%
Population Pyknosed Nuclei (%) [1]: 12%
Population Tubulin-Different-Phenotype (%) [1]: 4%
Total Cell Count [1]: 203
Population Apoptotic (%) [2]: 88%
Population Fragmented Nuclei (%) [2]: 15%
Population Healthy Nuclei (%) [2]: 76%
Population Hoechst High Intensity Objects (%) [2]: 0%
Population Membrane Permeable-Phenotype (%) [2]: 8%
Population Mitochondria Different-Phenotype (%) [2]: 6%
Population Mitotic Cells (%) [2]: 11%
Population Normal (%) [2]: 99%
Population Pyknosed Nuclei (%) [2]: 8%
Population Tubulin-Different-Phenotype (%) [2]: 8%
Total Cell Count [2]: 113
Population Apoptotic (%) [3]: 71%
Population Fragmented Nuclei (%) [3]: 23%
Population Healthy Nuclei (%) [3]: 69%
Population Hoechst High Intensity Objects (%) [3]: 2%
Population Membrane Permeable-Phenotype (%) [3]: 8%
Population Mitochondria Different-Phenotype (%) [3]: 3%
Population Mitotic Cells (%) [3]: 28%
Population Normal (%) [3]: 97%
Population Pyknosed Nuclei (%) [3]: 7%
Population Tubulin-Different-Phenotype (%) [3]: 5%
Total Cell Count [3]: 190
Population Apoptotic (%) [4]: 66%
Population Fragmented Nuclei (%) [4]: 16%
Population Healthy Nuclei (%) [4]: 73%
Population Membrane Permeable-Phenotype (%) [4]: 10%
Population Mitochondria Different-Phenotype (%) [4]: 2%
Population Mitotic Cells (%) [4]: 33%
Population Pyknosed Nuclei (%) [4]: 9%
Population Tubulin-Different-Phenotype (%) [4]: 4%
Total Cell Count [4]: 94
Population Apoptotic (%) [5]: 86%
Population Fragmented Nuclei (%) [5]: 27%
Population Healthy Nuclei (%) [5]: 63%
Population Hoechst High Intensity Objects (%) [5]: 2%
Population Membrane Permeable-Phenotype (%) [5]: 3%
Population Mitochondria Different-Phenotype (%) [5]: 0%
Population Mitotic Cells (%) [5]: 13%
Population Normal (%) [5]: 98%
Population Pyknosed Nuclei (%) [5]: 8%
Population Tubulin-Different-Phenotype (%) [5]: 1%
Total Cell Count [5]: 250
Population Apoptotic (%) [6]: 90%
Population Fragmented Nuclei (%) [6]: 16%
Population Healthy Nuclei (%) [6]: 74%
Population Hoechst High Intensity Objects (%) [6]: 0%
Population Membrane Permeable-Phenotype (%) [6]: 5%
Population Mitochondria Different-Phenotype (%) [6]: 7%
Population Mitotic Cells (%) [6]: 9%
Population Normal (%) [6]: 99%
Population Tubulin-Different-Phenotype (%) [6]: 4%
Total Cell Count [6]: 131
Population Apoptotic (%) [7]: 100%
Population Fragmented Nuclei (%) [7]: 23%
Population Healthy Nuclei (%) [7]: 66%
Population Hoechst High Intensity Objects (%) [7]: 1%
Population Membrane Permeable-Phenotype (%) [7]: 6%
Population Mitochondria Different-Phenotype (%) [7]: 4%
Population Mitotic Cells (%) [7]: 0%
Population Normal (%) [7]: 98%
Population Pyknosed Nuclei (%) [7]: 9%
Population Tubulin-Different-Phenotype (%) [7]: 4%
Total Cell Count [7]: 216
Population Apoptotic (%) [8]: 90%
Population Fragmented Nuclei (%) [8]: 16%
Population Healthy Nuclei (%) [8]: 74%
Population Hoechst High Intensity Objects (%) [8]: 2%
Population Membrane Permeable-Phenotype (%) [8]: 5%
Population Mitochondria Different-Phenotype (%) [8]: 1%
Population Mitotic Cells (%) [8]: 10%
Population Normal (%) [8]: 97%
Population Pyknosed Nuclei (%) [8]: 8%
Population Tubulin-Different-Phenotype (%) [8]: 2%
Total Cell Count [8]: 118
Population Apoptotic (%) [9]: 89%
Population Fragmented Nuclei (%) [9]: 19%
Population Healthy Nuclei (%) [9]: 71%
Population Hoechst High Intensity Objects (%) [9]: 2%
Population Membrane Permeable-Phenotype (%) [9]: 4%
Population Mitochondria Different-Phenotype (%) [9]: 3%
Population Mitotic Cells (%) [9]: 10%
Population Normal (%) [9]: 97%
Population Pyknosed Nuclei (%) [9]: 8%
Population Tubulin-Different-Phenotype (%) [9]: 2%
Total Cell Count [9]: 334
Population Apoptotic (%) [10]: 100%
Population Fragmented Nuclei (%) [10]: 13%
Population Healthy Nuclei (%) [10]: 79%
Population Membrane Permeable-Phenotype (%) [10]: 5%
Population Mitochondria Different-Phenotype (%) [10]: 4%
Population Mitotic Cells (%) [10]: 0%
Population Pyknosed Nuclei (%) [10]: 7%
Population Tubulin-Different-Phenotype (%) [10]: 3%
Total Cell Count [10]: 189
Population Apoptotic (%) [11]: 89%
Population Fragmented Nuclei (%) [11]: 23%
Population Healthy Nuclei (%) [11]: 67%
Population Hoechst High Intensity Objects (%) [11]: 3%
Population Membrane Permeable-Phenotype (%) [11]: 6%
Population Mitochondria Different-Phenotype (%) [11]: 3%
Population Mitotic Cells (%) [11]: 10%
Population Normal (%) [11]: 96%
Population Pyknosed Nuclei (%) [11]: 9%
Population Tubulin-Different-Phenotype (%) [11]: 4%
Total Cell Count [11]: 302
Population Apoptotic (%) [12]: 100%
Population Fragmented Nuclei (%) [12]: 21%
Population Healthy Nuclei (%) [12]: 70%
Population Hoechst High Intensity Objects (%) [12]: 2%
Population Membrane Permeable-Phenotype (%) [12]: 7%
Population Mitotic Cells (%) [12]: 0%
Population Normal (%) [12]: 97%
Population Pyknosed Nuclei (%) [12]: 7%
Population Tubulin-Different-Phenotype (%) [12]: 3%
Total Cell Count [12]: 161
